Consider 1 compound from ChEMBL document CHEMBL3853331, “Preparation, Antiepileptic Activity, and Cardiovascular Safety of Dihydropyrazoles as Brain-Penetrant T-Type Calcium Channel Blockers” (J Med Chem, 2016).

The structures appear in SMILES notation. pIC50: −log10 of the molar value.

The nature of data set [1]: Drug uptake in Wistar rat brain at 10 mg/kg, po measured after 3 hrs. The class given is ADME, organism-based. Particulars: read-out: Drug uptake. The procedure, abridged:
(§1)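 Male Wistar rats given oral doses of 10, 30 or 100 mg/kg. Plasma, brain and CSF collected at 1 h, and at 3 h for the 10 mg/kg dose; compound concentrations measured in each.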

The target of data set [2] is T1, Cytochrome P450 3A4 (Homo sapiens, UniProt P08684). The data set is described as follows: Inhibition of CYP3A4 (unknown origin) using testosterone as substrate. The class given is ADME.
T1 sequence (P08684 whole entry): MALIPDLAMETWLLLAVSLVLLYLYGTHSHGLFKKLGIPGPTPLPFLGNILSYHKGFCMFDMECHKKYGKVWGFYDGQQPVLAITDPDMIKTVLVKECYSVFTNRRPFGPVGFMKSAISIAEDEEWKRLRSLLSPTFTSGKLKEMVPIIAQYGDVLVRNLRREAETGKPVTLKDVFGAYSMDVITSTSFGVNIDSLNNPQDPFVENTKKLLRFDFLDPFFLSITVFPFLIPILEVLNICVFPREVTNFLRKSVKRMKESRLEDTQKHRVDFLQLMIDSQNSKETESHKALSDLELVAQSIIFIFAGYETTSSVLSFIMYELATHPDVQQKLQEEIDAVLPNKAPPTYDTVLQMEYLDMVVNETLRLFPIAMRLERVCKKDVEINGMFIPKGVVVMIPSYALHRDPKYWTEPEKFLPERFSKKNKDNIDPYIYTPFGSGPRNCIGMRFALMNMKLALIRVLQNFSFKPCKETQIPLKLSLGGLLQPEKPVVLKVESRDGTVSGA
Data set [3] in a line: Plasma concentration in Wistar rat at 10 mg/kg, po measured after 3 hrs. The class given is ADME, organism-based.
A short description of data set [4]: Volume of distribution at steady state in Wistar rat plasma at 0.2 mg/kg, iv. The class given is ADME, organism-based. The settings on record: read-out: Vdss.
For data set [5], the target named is T1, Cytochrome P450 3A4. The data set is described as follows: Inhibition of CYP3A4 (unknown origin) using midazolam as substrate. The class given is ADME.
Data set [6] in a line: Metabolic stability in mouse microsomes measured per mg protein. The class given is ADME, Microsome.
Data set [7] in a line: Tmax in Beagle dog plasma at 10 mg/kg, po. The class given is ADME, organism-based, Canis lupus familiaris.
Data set [8] is described as follows: Fraction unbound in rat plasma. The class given is ADME, cell-free.
Data set [9] has as its target Voltage-dependent T-type calcium channel subunit alpha-1H (Homo sapiens, UniProt O95180). Kind of data set: Inhibition of human T-type calcium channel Cav3.2 expressed in CHO cells assessed as inhibition of calcium tail current at -90 mV holding potential measured after 150 secs by QPatch assay. The class given is cell-based. The procedure, abridged:
(§2)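 CHO cells stably expressing human Cav3.1, Cav3.2 or Cav3.3, automated QPatch recording. 3-ms depolarization to +20 mV from a holding potential of -90 or -60 mV. Ca2+ tail current measured at -60 mV. Cs-glutamate internal and TEA-Cl external solution with 5 mM Ca2+. Effect read 150 s after application.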

In data set [10] the target is Voltage-dependent T-type calcium channel subunit alpha-1I (Homo sapiens, UniProt Q9P0X4). The data set is described as follows: Inhibition of human T-type calcium channel Cav3.3 expressed in CHO cells assessed as inhibition of calcium tail current at -90 mV holding potential measured after 150 secs by QPatch assay. The class given is cell-based. In a few lines: as §2
Voltage-dependent T-type calcium channel subunit alpha-1I, sequence (Q9P0X4 whole entry): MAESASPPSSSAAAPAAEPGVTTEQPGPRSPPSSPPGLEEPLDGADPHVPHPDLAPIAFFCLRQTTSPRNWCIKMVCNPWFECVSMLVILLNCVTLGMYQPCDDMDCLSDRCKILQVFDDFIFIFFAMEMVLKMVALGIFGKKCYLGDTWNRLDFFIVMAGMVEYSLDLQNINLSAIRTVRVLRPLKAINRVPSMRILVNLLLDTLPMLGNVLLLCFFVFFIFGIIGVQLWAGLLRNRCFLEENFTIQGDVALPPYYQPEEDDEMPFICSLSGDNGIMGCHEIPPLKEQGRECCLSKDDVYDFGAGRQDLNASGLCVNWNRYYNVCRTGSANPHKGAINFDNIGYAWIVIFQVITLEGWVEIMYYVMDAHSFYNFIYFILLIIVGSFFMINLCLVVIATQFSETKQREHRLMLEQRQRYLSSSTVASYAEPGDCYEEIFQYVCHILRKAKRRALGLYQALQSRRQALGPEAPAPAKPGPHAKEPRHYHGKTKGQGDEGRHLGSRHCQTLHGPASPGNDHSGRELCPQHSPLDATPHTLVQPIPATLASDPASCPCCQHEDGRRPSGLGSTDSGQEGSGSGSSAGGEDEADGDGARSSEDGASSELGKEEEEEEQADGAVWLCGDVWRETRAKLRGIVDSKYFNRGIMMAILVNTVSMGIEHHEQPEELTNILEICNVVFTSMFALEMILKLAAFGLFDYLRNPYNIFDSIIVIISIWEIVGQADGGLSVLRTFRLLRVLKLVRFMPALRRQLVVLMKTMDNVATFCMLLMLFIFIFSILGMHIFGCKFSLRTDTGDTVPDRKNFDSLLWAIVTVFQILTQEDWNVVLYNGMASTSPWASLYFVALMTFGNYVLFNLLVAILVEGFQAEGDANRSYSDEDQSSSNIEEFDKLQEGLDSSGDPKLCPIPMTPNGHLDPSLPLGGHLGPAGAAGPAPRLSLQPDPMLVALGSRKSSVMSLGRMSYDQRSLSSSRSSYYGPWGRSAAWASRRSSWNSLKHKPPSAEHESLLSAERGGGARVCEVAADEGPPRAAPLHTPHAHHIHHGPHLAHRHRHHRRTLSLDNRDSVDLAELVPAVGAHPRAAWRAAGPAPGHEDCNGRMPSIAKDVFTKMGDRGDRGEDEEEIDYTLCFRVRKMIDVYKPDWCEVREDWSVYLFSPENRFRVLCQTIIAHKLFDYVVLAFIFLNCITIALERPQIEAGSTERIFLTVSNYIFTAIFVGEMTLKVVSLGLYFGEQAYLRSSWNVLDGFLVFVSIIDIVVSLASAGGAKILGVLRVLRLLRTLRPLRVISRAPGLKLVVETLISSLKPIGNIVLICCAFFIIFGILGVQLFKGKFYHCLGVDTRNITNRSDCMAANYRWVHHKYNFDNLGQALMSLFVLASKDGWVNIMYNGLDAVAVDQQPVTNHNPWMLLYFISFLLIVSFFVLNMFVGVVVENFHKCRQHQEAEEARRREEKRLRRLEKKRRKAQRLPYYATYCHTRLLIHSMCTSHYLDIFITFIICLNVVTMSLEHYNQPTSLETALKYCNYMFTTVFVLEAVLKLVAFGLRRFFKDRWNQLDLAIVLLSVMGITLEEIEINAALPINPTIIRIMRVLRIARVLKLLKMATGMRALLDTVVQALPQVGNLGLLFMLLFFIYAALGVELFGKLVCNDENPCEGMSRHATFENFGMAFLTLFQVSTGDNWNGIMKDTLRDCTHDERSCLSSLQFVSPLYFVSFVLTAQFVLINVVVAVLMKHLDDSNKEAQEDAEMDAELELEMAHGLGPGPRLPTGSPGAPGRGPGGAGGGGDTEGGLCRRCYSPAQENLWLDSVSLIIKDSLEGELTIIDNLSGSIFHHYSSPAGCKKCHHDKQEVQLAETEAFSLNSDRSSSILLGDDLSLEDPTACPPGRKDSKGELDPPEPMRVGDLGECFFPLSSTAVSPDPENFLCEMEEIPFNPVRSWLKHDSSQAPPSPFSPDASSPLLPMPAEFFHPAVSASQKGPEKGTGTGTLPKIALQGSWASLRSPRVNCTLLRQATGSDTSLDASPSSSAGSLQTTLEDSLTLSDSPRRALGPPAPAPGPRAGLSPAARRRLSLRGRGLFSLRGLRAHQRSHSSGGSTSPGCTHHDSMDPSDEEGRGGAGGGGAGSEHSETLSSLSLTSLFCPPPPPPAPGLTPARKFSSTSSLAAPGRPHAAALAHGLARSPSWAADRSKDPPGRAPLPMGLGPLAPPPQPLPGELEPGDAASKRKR
On the technique in general: In patch-clamp work, channel activity is measured electrically.

Data set [11] in a line: Drug uptake in Wistar rat brain at 100 mg/kg, po measured after 1 hr. The class given is ADME, organism-based. The settings on record: read-out: Drug uptake. The procedure, abridged: as §1
A short description of data set [12]: Cmax in Beagle dog plasma at 10 mg/kg, po. More on the design: dose 10 mg/kg, route oral. The class given is ADME, organism-based, Canis lupus familiaris. In a few lines:
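Beagle dogs given a single oral dose of 10 mg/kg; plasma Cmax and Tmax determined.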

The next data set concerns MDR1. Kind of data set: Apparent permeability across apical to basolateral side in MDCK cells expressing MDR1 (unknown origin) at 1 uM. The class given is ADME, cell-based, Canis lupus familiaris. Particulars: dog. The procedure, abridged:
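MDR1-transfected MDCK cell monolayers. Compound tested at 1 µM. Apparent permeability measured in both directions, apical to basolateral and basolateral to apical. Efflux ratio taken from the two directional permeabilities.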

Voltage-dependent T-type calcium channel subunit alpha-1H, sequence (O95180 whole entry): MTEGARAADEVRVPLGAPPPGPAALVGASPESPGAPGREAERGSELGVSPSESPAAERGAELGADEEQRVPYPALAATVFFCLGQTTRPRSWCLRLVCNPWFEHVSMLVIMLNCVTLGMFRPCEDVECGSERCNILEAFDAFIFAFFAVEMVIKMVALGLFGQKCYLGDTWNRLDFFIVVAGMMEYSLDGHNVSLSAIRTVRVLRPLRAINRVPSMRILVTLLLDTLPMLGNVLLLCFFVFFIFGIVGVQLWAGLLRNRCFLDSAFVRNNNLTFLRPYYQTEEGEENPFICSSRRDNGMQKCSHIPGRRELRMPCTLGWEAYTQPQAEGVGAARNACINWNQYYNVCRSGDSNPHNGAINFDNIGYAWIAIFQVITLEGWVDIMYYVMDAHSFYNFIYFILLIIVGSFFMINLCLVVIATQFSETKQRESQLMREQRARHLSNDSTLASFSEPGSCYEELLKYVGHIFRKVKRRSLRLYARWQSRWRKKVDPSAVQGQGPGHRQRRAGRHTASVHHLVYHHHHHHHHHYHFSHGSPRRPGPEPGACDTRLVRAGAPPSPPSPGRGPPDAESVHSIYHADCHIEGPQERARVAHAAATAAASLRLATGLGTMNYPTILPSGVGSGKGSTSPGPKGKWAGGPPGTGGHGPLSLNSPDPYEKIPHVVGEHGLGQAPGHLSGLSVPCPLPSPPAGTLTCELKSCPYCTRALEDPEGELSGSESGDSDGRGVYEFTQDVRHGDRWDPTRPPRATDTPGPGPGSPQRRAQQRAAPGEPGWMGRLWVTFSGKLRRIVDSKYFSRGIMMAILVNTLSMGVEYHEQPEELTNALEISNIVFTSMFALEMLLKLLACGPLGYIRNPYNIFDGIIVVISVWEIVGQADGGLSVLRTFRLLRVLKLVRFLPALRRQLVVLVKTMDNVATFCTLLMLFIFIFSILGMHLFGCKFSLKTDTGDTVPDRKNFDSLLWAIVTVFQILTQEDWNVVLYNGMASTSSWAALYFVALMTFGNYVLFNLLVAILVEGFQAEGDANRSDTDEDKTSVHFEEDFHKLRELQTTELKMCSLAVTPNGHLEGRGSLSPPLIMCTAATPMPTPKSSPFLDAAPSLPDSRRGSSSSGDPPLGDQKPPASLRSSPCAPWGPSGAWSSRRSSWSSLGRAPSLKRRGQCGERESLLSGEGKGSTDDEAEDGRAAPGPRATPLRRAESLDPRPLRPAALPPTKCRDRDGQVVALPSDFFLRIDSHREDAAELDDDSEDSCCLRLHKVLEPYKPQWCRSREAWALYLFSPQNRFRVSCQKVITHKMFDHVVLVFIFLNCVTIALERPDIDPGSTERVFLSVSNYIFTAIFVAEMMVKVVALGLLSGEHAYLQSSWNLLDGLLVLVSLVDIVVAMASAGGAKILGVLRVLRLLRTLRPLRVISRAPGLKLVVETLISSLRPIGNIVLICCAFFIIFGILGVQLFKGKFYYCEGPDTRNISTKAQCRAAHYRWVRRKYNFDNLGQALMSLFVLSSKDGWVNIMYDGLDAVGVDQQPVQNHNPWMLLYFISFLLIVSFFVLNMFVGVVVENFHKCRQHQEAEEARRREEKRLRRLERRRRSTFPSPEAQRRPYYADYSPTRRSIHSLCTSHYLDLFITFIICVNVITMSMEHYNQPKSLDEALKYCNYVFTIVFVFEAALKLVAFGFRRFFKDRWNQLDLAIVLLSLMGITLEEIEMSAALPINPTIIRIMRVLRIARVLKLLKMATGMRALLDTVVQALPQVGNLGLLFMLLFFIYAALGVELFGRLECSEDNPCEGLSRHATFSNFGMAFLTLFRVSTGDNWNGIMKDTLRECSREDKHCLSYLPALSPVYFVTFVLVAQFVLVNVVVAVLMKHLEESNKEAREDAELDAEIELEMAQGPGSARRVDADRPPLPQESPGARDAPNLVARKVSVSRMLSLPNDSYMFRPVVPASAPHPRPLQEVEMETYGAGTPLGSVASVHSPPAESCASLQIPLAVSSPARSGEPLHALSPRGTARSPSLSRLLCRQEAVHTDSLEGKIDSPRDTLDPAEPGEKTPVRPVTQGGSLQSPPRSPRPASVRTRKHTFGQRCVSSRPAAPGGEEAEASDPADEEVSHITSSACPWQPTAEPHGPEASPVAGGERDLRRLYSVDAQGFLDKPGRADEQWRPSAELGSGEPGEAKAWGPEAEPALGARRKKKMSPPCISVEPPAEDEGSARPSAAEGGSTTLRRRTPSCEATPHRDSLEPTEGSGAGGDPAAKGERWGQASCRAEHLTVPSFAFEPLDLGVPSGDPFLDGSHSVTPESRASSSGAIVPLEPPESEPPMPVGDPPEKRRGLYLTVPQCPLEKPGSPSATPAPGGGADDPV

The pIC50 is the negative decadic logarithm of the IC50, by convention in mol/L. What is called microsomal CLint is a measure of how fast metabolising enzymes remove a compound, apart from limits set by blood flow. Read a high microsomal CLint as faster metabolism. As usually defined, the Tmax is the time at which the peak concentration occurs. By fraction unbound is commonly meant free concentration divided by total concentration. High values mean weak binding, low ones extensive binding. What is called Cmax is the maximum level reached in the sampled fluid or tissue. What is called Papp A→B is the apparent permeability from the apical to the basolateral side of a cell layer. On to `O=C(Nc1ccc(F)cc1)N1N=C(c2ccncc2)CC1c1ccc(F)cc1` (stereo not drawn), for which the concentration at 3 h was found to be 1150 nM in data set [1] and 290 nM in data set [3]. In addition, the pIC50 against Cytochrome P450 3A4 [2] was 5.74; on Cytochrome P450 3A4 [5] it was 4.74; in data set [9], 5.77; in data set [10] it was 5.15. The Vd in data set [4] stood at 23 L/kg. In addition, the intrinsic clearance (microsomal CLint) in data set [6] is 37 µL/min/mg. In addition, in data set [7], the time to peak (Tmax) was determined as 45 min. In [8], this compound showed a free fraction (fraction unbound) of 0.03. The concentration at 1 h in data set [11] was 4270 nM. The compound also gave a maximum concentration (Cmax) in data set [12] of 160 nM. Also, the apical-to-basolateral permeability (Papp A→B) at 1 µM in the data set with MDR1 turned out to be 45 ×10⁻⁶ cm/s.
